A value given as a limit tells only on which side of the number the result lay.

One assay concerns CAPAN-1. The experiment in a line: Induction of apoptosis in KRAS-dependent human Capan1 cells after 48 hrs by Annexin-V FITC/propidium iodide staining-based flow cytometry. It counts as functional, cell-based.
Conditions: not given
In a few lines: (§1)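 Capan-1 cells were exposed to compound for 48 h, with 0.1% DMSO as the vehicle control. The read-out is the percentage of apoptotic cells. Compounds were tested at 10, 25 or 50 μM.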
Regarding `O=C1c2cc(F)ccc2N(CC2CC2)C(c2ccccc2F)N1C1CCN(CCCn2ccnc2-c2ccccc2)CC1` (stereo not drawn), the Activity entry is “Dose-dependent effect”.

For a further assay, the system named is CAPAN-1. The assay is described as follows: Induction of apoptosis in KRAS-dependent human Capan1 cells at 25 uM incubated for 48 hrs by Annexin-V FITC/propidium iodide staining-based flow cytometry (reference value: 3.51%). Format: functional.
Conditions: not given
In a few lines:
as §1
In general terms: In flow cytometry, cells or beads pass a laser one at a time.
Turning to `O=C1c2cc(F)ccc2N(CC2CC2)C(c2ccccc2F)N1C1CCN(CCCn2ccnc2-c2ccccc2)CC1` (stereo not drawn), the Activity is given as 36.4%.

The subject of the next assay is CAPAN-1. The assay is described as follows: Induction of apoptosis in KRAS-dependent human Capan1 cells at 50 uM incubated for 48 hrs by Annexin-V FITC/propidium iodide staining-based flow cytometry (reference value: 3.51%). It counts as functional.
Conditions: not given
An outline of the steps:
as §1
As for `Cc1ccc(-n2nc3c(=O)n(CCCC(=O)NCC(C)c4ccccc4)nc(C)c3c2C)cc1` (stereo not drawn), the Activity is 20.5%.

In another assay the test system is CAPAN-1. The assay is described as follows: Induction of apoptosis in KRAS-dependent human Capan1 cells at 10 uM incubated for 48 hrs by Annexin-V FITC/propidium iodide staining-based flow cytometry (reference value: 3.51%). It counts as functional.
Conditions: not given
In a few lines:
as §1
Molecule `O=C1c2cc(F)ccc2N(CC2CC2)C(c2ccccc2F)N1C1CCN(CCCn2ccnc2-c2ccccc2)CC1` (stereo not drawn) displayed an Activity of 17.95%.

For another assay, the system named is CAPAN-1. The assay is described as follows: Antiproliferative activity against KRAS-dependent human Capan1 cells after 48 hrs by CCK8 assay. To be noted: CAPAN-1, 48 h. (Tetrazolium assays rely on reduction of a dye to a coloured formazan, in cell work by metabolically active cells.)
For the molecule `Cc1ccc2c(c1)NC(c1ccccc1F)N(C1CCN(CCCn3ccnc3-c3ccccc3)CC1)C2=O` (stereo not drawn), the IC50 (usually the concentration needed to halve the response being measured) turned out to be 78 µM. The same measure, in the same setting: the value for `COc1ccc2c(c1)C(=O)N(C1CCN(CCCn3ccnc3-c3ccccc3)CC1)C(c1ccccc1F)N2` (stereo not drawn) was 74 µM; that for `O=C1c2ccc(F)cc2NC(c2ccccc2F)N1CCOc1ccc(-c2nc3ccccc3n2Cc2ccncc2)cc1` (stereo not drawn) was greater than 100 µM; that for `O=C1c2ccccc2NC(c2ccccc2F)N1c1ccc(OCCn2c(-c3ccccc3)nc3ccccc32)cc1` (stereo not drawn) was greater than 100 µM. `Cc1nccn1CCOc1ccc(N2C(=O)c3ccccc3NC2c2ccccn2)cc1` (stereo not drawn) yielded a half-inhibitory concentration (IC50) greater than 100 µM.

In the case of `Cc1ccc2c(c1)C(=O)N(C1CCN(CCCn3ccnc3-c3ccccc3)CC1)C(c1ccccc1F)N2` (stereo not drawn), the concentration for half-maximal inhibition (IC50) came to 42 µM. The same measure, in the same setting: the value for `COc1ccc2c(c1)NC(c1ccccc1F)N(CCOc1ccc(-c3nc4ccccc4n3Cc3ccncc3)cc1)C2=O` (stereo not drawn) was greater than 100 µM; that for `O=C1c2ccccc2NC(c2ccccc2F)N1c1ccc(OCCn2ccnc2-c2ccccc2)cc1` (stereo not drawn) was greater than 100 µM; that for `O=C1c2cc(F)ccc2N(CC2CCC2)C(c2ccccc2F)N1C1CCN(CCCn2ccnc2-c2ccccc2)CC1` (stereo not drawn) was 11.6 µM. With `CN1c2ccc(F)cc2C(=O)N(C2CCN(CCCn3ccnc3-c3ccccc3)CC2)C1c1ccccc1F` (stereo not drawn), the 50% inhibitory concentration (IC50) was determined as 47 µM. Against the preceding molecule, the IC50 is about 4.1-fold higher. For the molecule `O=C1c2ccccc2NC(c2ccccn2)N1c1ccc(OCCn2ccnc2)cc1` (stereo not drawn), the IC50 was greater than 100 µM.

`O=C1c2cc(F)ccc2NC(c2ccccc2F)N1C1CCN(CCCn2ccnc2-c2ccccc2)CC1` (stereo not drawn): the IC50 turned out to be 33 µM. On to `O=C1c2ccccc2NC(c2ccccc2F)N1C1CCN(CCCn2ccnc2-c2ccccc2)CC1` (stereo not drawn), for which half-maximal inhibition (IC50) required 34 µM. On to `O=C1c2cc(F)ccc2NC(c2ccccc2F)N1CCOc1ccc(-c2nc3ccccc3n2Cc2ccncc2)cc1` (stereo not drawn), for which the IC50 is greater than 100 µM. `Cc1nc2ccccc2n1CCOc1ccc(N2C(=O)c3ccccc3NC2c2ccccc2F)cc1` (stereo not drawn) had an IC50 greater than 100 µM. Molecule `O=C1c2cc(F)ccc2N(CC2CCCCC2)C(c2ccccc2F)N1C1CCN(CCCn2ccnc2-c2ccccc2)CC1` (stereo not drawn) came in with an IC50 of 54.6 µM. This counts as double-digit micromolar. The same measure, in the same setting: in the case of `O=C1c2cc(Cl)ccc2NC(c2ccccc2F)N1CCOc1ccc(-c2nc3ccccc3n2Cc2ccncc2)cc1` (stereo not drawn) it was greater than 100 µM. With `O=C1c2ccccc2NC(c2ccccn2)N1c1ccc(OCCn2c(-c3ccccc3)nc3ccccc32)cc1` (stereo not drawn), the half-maximal inhibitory concentration (IC50) is greater than 100 µM. In turn, `O=C1c2ccccc2NC(c2ccccc2F)N1c1ccc(OCCn2ccnc2)cc1` (stereo not drawn) registered an IC50 greater than 100 µM.

In turn, `O=C1c2ccc(Cl)cc2NC(c2ccccc2F)N1CCOc1ccc(-c2nc3ccccc3n2Cc2ccncc2)cc1` (stereo not drawn) displayed an IC50 greater than 100 µM. `O=C1c2ccc(F)cc2NC(c2ccccc2F)N1C1CCN(CCCn2ccnc2-c2ccccc2)CC1` (stereo not drawn) yielded a half-maximal inhibitory concentration (IC50) of 35 µM. Consider `Cc1ccc2c(c1)C(=O)N(CCOc1ccc(-c3nc4ccccc4n3Cc3ccncc3)cc1)C(c1ccccc1F)N2` (stereo not drawn), for which the IC50 is greater than 100 µM.

`O=C1c2cc(F)ccc2N(CC2CC2)C(c2ccccc2F)N1C1CCN(CCCn2ccnc2-c2ccccc2)CC1` (stereo not drawn) displayed an IC50 of 8.8 µM.

`O=C1c2ccccc2NC(c2ccccc2F)N1CCOc1ccc(-c2nc3ccccc3n2Cc2ccncc2)cc1` (stereo not drawn) displayed an IC50 greater than 100 µM. `O=C1c2cc(F)ccc2N(CC2CCCC2)C(c2ccccc2F)N1C1CCN(CCCn2ccnc2-c2ccccc2)CC1` (stereo not drawn) gave an IC50 of 12.4 µM.

The molecule `Cc1ccc(-n2nc3c(=O)n(CCCC(=O)NCC(C)c4ccccc4)nc(C)c3c2C)cc1` (stereo not drawn) displayed an IC50 of 48 µM. Against the preceding molecule, the IC50 is about 3.9-fold higher.

As for `O=C1c2ccccc2NC(c2ccccn2)N1c1ccc(OCCn2ccnc2-c2ccccc2)cc1` (stereo not drawn), the IC50 was 52 µM.

Molecule `COc1ccc2c(c1)NC(c1ccccc1F)N(C1CCN(CCCn3ccnc3-c3ccccc3)CC1)C2=O` (stereo not drawn) displayed a half-inhibitory concentration (IC50) of 82 µM. Still for that read-out and setting: in the case of `Cc1nccn1CCOc1ccc(N2C(=O)c3ccccc3NC2c2ccccc2F)cc1` (stereo not drawn) it was greater than 100 µM.
